According to paper PMC13170702 (Nuclear medicine and biology, 2025):

Assay: organ radiation dose estimates, OLINDA 1.1, ICRP-60
Assay type: in vivo, human
Outline: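 Whole-body PET-MR ran as nine scans to 214 min. Organ VOIs were drawn in AMIDE, giving decay-corrected %IA per VOI; remainder = whole body minus measured organs. TIACs came from the exponential model (EXM) in OLINDA 1.1. Per-participant organ doses used 70 kg adult male or 55 kg female models in OLINDA 1.1. Effective dose (mSv) = organ absorbed doses × ICRP-60 tissue weighting factors.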

COC(=O)[C@@H](N)CC(=O)Nc1ccc2c(c1)Cc1cc([18F])ccc1-2 [[^18F]RP-115, methyl N^4-(7-[^18F]fluoro-9H-fluoren-2-yl)asparaginate]
Effective dose (whole body) (F1 (189 MBq)): 5.42 mSv | Estimated absorbed dose, Adrenals (F1 (189 MBq)): 3.89 mGy | Estimated absorbed dose, Brain (F1 (189 MBq)): 3.40 mGy | Estimated absorbed dose, Breasts (F1 (189 MBq)): 1.79 mGy | Estimated absorbed dose, Gallbladder wall (F1 (189 MBq)): 4.40 mGy | Estimated absorbed dose, Heart wall (F1 (189 MBq)): 4.25 mGy | Estimated absorbed dose, Kidneys (F1 (189 MBq)): 32.5 mGy | Estimated absorbed dose, Liver (F1 (189 MBq)): 7.85 mGy | Estimated absorbed dose, Lower large intestine wall (F1 (189 MBq)): 2.64 mGy | Estimated absorbed dose, Lungs (F1 (189 MBq)): 12.3 mGy | Estimated absorbed dose, Muscle (F1 (189 MBq)): 2.06 mGy | Estimated absorbed dose, Osteogenic cells (F1 (189 MBq)): 2.94 mGy | Estimated absorbed dose, Ovaries (F1 (189 MBq)): 2.83 mGy | Estimated absorbed dose, Pancreas (F1 (189 MBq)): 6.10 mGy | Estimated absorbed dose, Red marrow (F1 (189 MBq)): 2.15 mGy | Estimated absorbed dose, Remainder (F1 (189 MBq)): 2.62 mGy | Estimated absorbed dose, Skin (F1 (189 MBq)): 1.44 mGy | Estimated absorbed dose, Small intestine (F1 (189 MBq)): 6.06 mGy | Estimated absorbed dose, Spleen (F1 (189 MBq)): 8.87 mGy | Estimated absorbed dose, Stomach wall (F1 (189 MBq)): 2.68 mGy | Estimated absorbed dose, Thymus (F1 (189 MBq)): 7.08 mGy | Estimated absorbed dose, Thyroid (F1 (189 MBq)): 1.88 mGy | Estimated absorbed dose, Upper, lower intestine wall (F1 (189 MBq)): 3.09 mGy | Estimated absorbed dose, Urinary bladder wall (F1 (189 MBq)): 18.8 mGy | Estimated absorbed dose, Uterus (F1 (189 MBq)): 4.21 mGy | Effective dose (whole body) (F2, no voiding (355 MBq)): 10.6 mSv | Estimated absorbed dose, Adrenals (F2, no voiding (355 MBq)): 7.74 mGy | Estimated absorbed dose, Brain (F2, no voiding (355 MBq)): 5.65 mGy | Estimated absorbed dose, Breasts (F2, no voiding (355 MBq)): 2.93 mGy | Estimated absorbed dose, Gallbladder wall (F2, no voiding (355 MBq)): 7.35 mGy | Estimated absorbed dose, Heart wall (F2, no voiding (355 MBq)): 6.61 mGy | Estimated absorbed dose, Kidneys (F2, no voiding (355 MBq)): 93.4 mGy | Estimated absorbed dose, Liver (F2, no voiding (355 MBq)): 14.6 mGy | Estimated absorbed dose, Lower large intestine wall (F2, no voiding (355 MBq)): 4.26 mGy | Estimated absorbed dose, Lungs (F2, no voiding (355 MBq)): 25.5 mGy | Estimated absorbed dose, Muscle (F2, no voiding (355 MBq)): 3.45 mGy | Estimated absorbed dose, Osteogenic cells (F2, no voiding (355 MBq)): 4.69 mGy | Estimated absorbed dose, Ovaries (F2, no voiding (355 MBq)): 5.22 mGy | Estimated absorbed dose, Pancreas (F2, no voiding (355 MBq)): 7.78 mGy | Estimated absorbed dose, Red marrow (F2, no voiding (355 MBq)): 3.77 mGy | Estimated absorbed dose, Remainder (F2, no voiding (355 MBq)): 4.65 mGy | Estimated absorbed dose, Skin (F2, no voiding (355 MBq)): 2.31 mGy | Estimated absorbed dose, Small intestine (F2, no voiding (355 MBq)): 8.35 mGy | Estimated absorbed dose, Spleen (F2, no voiding (355 MBq)): 5.86 mGy | Estimated absorbed dose, Stomach wall (F2, no voiding (355 MBq)): 4.40 mGy | Estimated absorbed dose, Thymus (F2, no voiding (355 MBq)): 7.57 mGy | Estimated absorbed dose, Thyroid (F2, no voiding (355 MBq)): 17.0 mGy | Estimated absorbed dose, Upper, lower intestine wall (F2, no voiding (355 MBq)): 5.04 mGy | Estimated absorbed dose, Urinary bladder wall (F2, no voiding (355 MBq)): 32.9 mGy | Estimated absorbed dose, Uterus (F2, no voiding (355 MBq)): 47.2 mGy | Effective dose (whole body) (F3 (117 MBq)): 2.67 mSv | Estimated absorbed dose, Adrenals (F3 (117 MBq)): 2.50 mGy | Estimated absorbed dose, Brain (F3 (117 MBq)): 1.60 mGy | Estimated absorbed dose, Breasts (F3 (117 MBq)): 1.13 mGy | Estimated absorbed dose, Gallbladder wall (F3 (117 MBq)): 2.95 mGy | Estimated absorbed dose, Heart wall (F3 (117 MBq)): 2.26 mGy | Estimated absorbed dose, Kidneys (F3 (117 MBq)): 21.0 mGy | Estimated absorbed dose, Liver (F3 (117 MBq)): 5.81 mGy | Estimated absorbed dose, Lower large intestine wall (F3 (117 MBq)): 1.47 mGy | Estimated absorbed dose, Lungs (F3 (117 MBq)): 5.47 mGy | Estimated absorbed dose, Muscle (F3 (117 MBq)): 1.29 mGy | Estimated absorbed dose, Osteogenic cells (F3 (117 MBq)): 1.94 mGy | Estimated absorbed dose, Ovaries (F3 (117 MBq)): 1.63 mGy | Estimated absorbed dose, Pancreas (F3 (117 MBq)): 2.85 mGy | Estimated absorbed dose, Red marrow (F3 (117 MBq)): 1.36 mGy | Estimated absorbed dose, Remainder (F3 (117 MBq)): 1.61 mGy | Estimated absorbed dose, Skin (F3 (117 MBq)): 0.945 mGy | Estimated absorbed dose, Small intestine (F3 (117 MBq)): 3.30 mGy | Estimated absorbed dose, Spleen (F3 (117 MBq)): 3.02 mGy | Estimated absorbed dose, Stomach wall (F3 (117 MBq)): 1.68 mGy | Estimated absorbed dose, Thymus (F3 (117 MBq)): 2.23 mGy | Estimated absorbed dose, Thyroid (F3 (117 MBq)): 2.03 mGy | Estimated absorbed dose, Upper, lower intestine wall (F3 (117 MBq)): 1.91 mGy | Estimated absorbed dose, Urinary bladder wall (F3 (117 MBq)): 1.57 mGy | Estimated absorbed dose, Uterus (F3 (117 MBq)): 3.93 mGy | Effective dose (whole body) (F4 (167 MBq)): 3.90 mSv | Estimated absorbed dose, Adrenals (F4 (167 MBq)): 3.19 mGy | Estimated absorbed dose, Brain (F4 (167 MBq)): 2.79 mGy | Estimated absorbed dose, Breasts (F4 (167 MBq)): 1.47 mGy | Estimated absorbed dose, Gallbladder wall (F4 (167 MBq)): 3.08 mGy | Estimated absorbed dose, Heart wall (F4 (167 MBq)): 4.15 mGy | Estimated absorbed dose, Kidneys (F4 (167 MBq)): 28.1 mGy | Estimated absorbed dose, Liver (F4 (167 MBq)): 6.41 mGy | Estimated absorbed dose, Lower large intestine wall (F4 (167 MBq)): 2.09 mGy | Estimated absorbed dose, Lungs (F4 (167 MBq)): 9.27 mGy | Estimated absorbed dose, Muscle (F4 (167 MBq)): 1.67 mGy | Estimated absorbed dose, Osteogenic cells (F4 (167 MBq)): 2.46 mGy | Estimated absorbed dose, Ovaries (F4 (167 MBq)): 2.39 mGy | Estimated absorbed dose, Pancreas (F4 (167 MBq)): 3.95 mGy | Estimated absorbed dose, Red marrow (F4 (167 MBq)): 1.79 mGy | Estimated absorbed dose, Remainder (F4 (167 MBq)): 2.14 mGy | Estimated absorbed dose, Skin (F4 (167 MBq)): 1.19 mGy | Estimated absorbed dose, Small intestine (F4 (167 MBq)): 6.82 mGy | Estimated absorbed dose, Spleen (F4 (167 MBq)): 3.11 mGy | Estimated absorbed dose, Stomach wall (F4 (167 MBq)): 2.19 mGy | Estimated absorbed dose, Thymus (F4 (167 MBq)): 4.01 mGy | Estimated absorbed dose, Thyroid (F4 (167 MBq)): 2.31 mGy | Estimated absorbed dose, Upper, lower intestine wall (F4 (167 MBq)): 2.83 mGy | Estimated absorbed dose, Urinary bladder wall (F4 (167 MBq)): 4.93 mGy | Estimated absorbed dose, Uterus (F4 (167 MBq)): 6.49 mGy | Effective dose (whole body) (Female n=4, mean±SD): 0.0262±0.00361 mSv/MBq | Estimated dose, Adrenals (Female n=4, mean±SD): 0.0207±0.00119 mGy/MBq | Estimated dose, Brain (Female n=4, mean±SD): 0.0161±0.0018 mGy/MBq | Estimated dose, Breasts (Female n=4, mean±SD): 0.00903±0.000633 mGy/MBq | Estimated dose, Gallbladder wall (Female n=4, mean±SD): 0.0219±0.00297 mGy/MBq | Estimated dose, Heart wall (Female n=4, mean±SD): 0.0213±0.00289 mGy/MBq | Estimated dose, Kidneys (Female n=4, mean±SD): 0.196±0.0451 mGy/MBq | Estimated dose, Liver (Female n=4, mean±SD): 0.0426±0.00491 mGy/MBq | Estimated dose, Lower, large intestine wall (Female n=4, mean±SD): 0.0128±0.000858 mGy/MBq | Estimated dose, Lungs (Female n=4, mean±SD): 0.0598±0.0109 mGy/MBq | Estimated dose, Muscle (Female n=4, mean±SD): 0.0104±0.00065 mGy/MBq | Estimated dose, Osteogenic cells (Female n=4, mean±SD): 0.0150±0.00144 mGy/MBq | Estimated dose, Ovaries (Female n=4, mean±SD): 0.0145±0.000479 mGy/MBq | Estimated dose, Pancreas (Female n=4, mean±SD): 0.0256±0.00462 mGy/MBq | Estimated dose, Red marrow (Female n=4, mean±SD): 0.0111±0.000499 mGy/MBq | Estimated dose, Remainder (Female n=4, mean±SD): 0.0134±0.000535 mGy/MBq | Estimated dose, Skin (Female n=4, mean±SD): 0.00734±0.000677 mGy/MBq | Estimated dose, Small intestine (Female n=4, mean±SD): 0.0312±0.00733 mGy/MBq | Estimated dose, Spleen (Female n=4, mean±SD): 0.0270±0.0139 mGy/MBq | Estimated dose, Stomach wall (Female n=4, mean±SD): 0.0135±0.000943 mGy/MBq | Estimated dose, Thymus (Female n=4, mean±SD): 0.0255±0.00826 mGy/MBq | Estimated dose, Thyroid (Female n=4, mean±SD): 0.0223±0.0174 mGy/MBq
